Data published in ChEMBL document CHEMBL4808161, “Structure-Activity Relationship Study of Amidobenzimidazole Analogues Leading to Potent and Systemically Administrable Stimulator of Interferon Gene (STING) Agonists” (J Med Chem, 2021).
Activity calls are given as the source filed them. The calls are words filed in the database; no cut-off is given here.

Key:
[1] = biological target: T1, Stimulator of interferon genes protein (Homo sapiens, UniProt Q86WV6); assay: Activation of STING in human THP1-Dual cells assessed as induction of ISG signaling at 0.005 to 10 uM measured after 24 hrs by Quanti-Blue reagent based assay; format: cell-based; conditions: filed as activator, dose 0.005-10 µM
Procedure, shortened: (§1)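 THP1-Dual cells (1 × 10⁵/well) treated for 24 h. Supernatant (20 μL) incubated 1 h at 37 °C with QUANTI-Blue, then absorbance read at 650 nm. Fold change calculated relative to vehicle control.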

[2] = biological target: T1, Stimulator of interferon genes protein; assay: Activation of STING in human THP1-Dual cells assessed as increase in IP-10 secretion at 0.01 to 10 uM measured after 24 hrs by ELISA; format: cell-based; conditions: filed as activator, dose 0.01-10 µM
Procedure, shortened: (§2)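 THP1-Dual cells seeded at 10⁵ cells/well and treated for 24 h. Human IP-10 and IFN-β in supernatant quantified by ELISA kits. Concentration (pg/mL) derived from a standard curve.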

[3] = biological target: T1, Stimulator of interferon genes protein; assay: Activation of STING in human THP1-Dual cells assessed as induction of NF-KB signaling at 0.005 to 10 uM measured after 24 hrs by Quanti-Blue reagent based assay; format: cell-based; conditions: filed as activator, dose 0.005-10 µM; procedure, shortened: as §1
[4] = Solubility of the compound; format: physicochemical
Homo sapiens [5] = species on record: Homo sapiens; assay: Binding affinity to human STING H232 mutant assessed as thermal stability by measuring melting temperature […] differential scanning fluorimetry (reference value: 39.5 degreeC); conditions: filed as activator
Procedure, shortened: (§3)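 Thermal shift by DSF: 5 μM STING protein, 50 μM compound and 10× SYPRO Orange in 10 mM HEPES pH 7.5, 150 mM NaCl. Samples heated from 30 to 80 °C at 0.5 °C/min. Tm taken as the temperature of median fluorescence between onset and maximum; n = 3.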

Homo sapiens [6] = species on record: Homo sapiens; assay: Binding affinity to human STING 293Q mutant assessed as thermal stability by measuring melting temperature […] differential scanning fluorimetry (reference value: 46.25 degreeC); conditions: filed as activator; procedure, shortened: as §3
4T1 [7] = assay: Antitumor activity against mouse 4T1 cells […] in orthotopic BALB/c mouse assessed as tumor regression at 10 mg/kg, iv administered on day 1,4 and 7 post inoculation; format: functional, organism-based; conditions: time 7.0 day
Procedure, shortened: (§4)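 BALB/c mice bearing orthotopic 4T1 tumors (5 × 10⁵ cells in the breast fat pad; n = 5) dosed iv at 10 mg/kg on days 1, 4 and 7 once tumors reached about 50–100 mm³. Tumor volume calculated as (a × b²)/2 and, with body weight, measured twice weekly.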

[8] = biological target: T1, Stimulator of interferon genes protein; assay: Activation of STING in human THP1-Dual cells assessed as increase in IFNbeta secretion at 10 uM measured after 24 hrs by ELISA; format: cell-based; conditions: filed as activator; procedure, shortened: as §2
[9] = test system: Stimulator of interferon genes protein (Homo sapiens), Q86WV6 [UNDEFINED MUTATION]; assay: Binding affinity to human STING R232 mutant assessed as thermal stability by measuring melting temperature […] differential scanning fluorimetry (reference value: 38.75 degreeC); conditions: filed as activator; procedure, shortened: as §3
[10] = biological target: T1, Stimulator of interferon genes protein; assay: Activation of human STING (139 to 379 residues) expressed in THP1-Blue ISG cells at 10 uM incubated for 24 hrs by quanti-blue SEAP reporter gene assay relative to control; format: cell-based; conditions: filed as activator
Procedure, shortened: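 THP1-Blue-ISG cells (1 × 10⁵/well) treated for 24 h; single-concentration screen at 10 μM. SEAP ISG reporter in 20 μL supernatant read with QUANTI-Blue at 650 nm. Activation given as fold over control, averaging at least two experiments.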

[11] = biological target: T1, Stimulator of interferon genes protein; assay: Activation of STING in human THP1-Dual cells assessed as increase in TBK1/IRF3 phosphorylation measured after 4 hrs by Western blot analysis; format: cell-based; conditions: filed as activator, dose 3.3-30 µM
Procedure, shortened: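 THP1-Dual cells (8 × 10⁵/well) treated at 3.3, 10 and 30 μM for 4 h, then lysed in SDS sample buffer and boiled. Lysates run on 10% SDS-PAGE and transferred to nitrocellulose. Blots probed for TBK1, phospho-TBK1 Ser172, IRF3, phospho-IRF3 Ser396 and GAPDH, with HRP secondaries and ECL detection.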

[12] = biological target: T2, Stimulator of interferon genes protein (Mus musculus) (UniProt Q3TBT3); assay: Activation of mouse STING expressed in RAW-Lucia ISG cells at 50 uM incubated for 24 hrs by QUANTI-Luc luciferase reporter gene assay relative to control; conditions: filed as activator
T2 sequence (whole entry): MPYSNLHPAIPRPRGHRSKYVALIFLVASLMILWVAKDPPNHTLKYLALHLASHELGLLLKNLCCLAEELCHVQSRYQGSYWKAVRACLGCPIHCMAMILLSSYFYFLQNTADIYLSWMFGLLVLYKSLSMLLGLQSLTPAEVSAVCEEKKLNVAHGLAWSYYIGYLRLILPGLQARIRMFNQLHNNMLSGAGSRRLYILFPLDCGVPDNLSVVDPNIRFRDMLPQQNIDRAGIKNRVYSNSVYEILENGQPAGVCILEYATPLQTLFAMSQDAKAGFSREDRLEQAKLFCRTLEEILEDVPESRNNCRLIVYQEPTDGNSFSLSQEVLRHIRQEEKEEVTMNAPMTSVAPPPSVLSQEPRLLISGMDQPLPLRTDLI

[13] = test system: Stimulator of interferon genes protein (Homo sapiens), Q86WV6 [R71H,G230A,R293Q]; assay: Binding affinity to human STING HAQ mutant assessed as thermal stability by measuring melting temperature […] differential scanning fluorimetry (reference value: 37.25 degreeC); conditions: filed as activator; procedure, shortened: as §3
Mus musculus = species on record: Mus musculus; assay: Binding affinity to mouse STING mR231 mutant assessed as thermal stability by measuring melting temperature […] differential scanning fluorimetry (reference value: 42 degreeC); conditions: filed as activator; procedure, shortened: as §3
[14] = biological target: T1, Stimulator of interferon genes protein; assay: Activation of STING in human THP1-Dual cells assessed as induction of NF-KB signaling measured after 24 hrs by Quanti-Blue reagent based assay; format: cell-based; conditions: filed as activator, dose 0.005-10 µM; procedure, shortened: as §1
THP1-Dual KO-STING = assay: Effect on ISG expression in human THP1-Dual KO-STING cells at 10 uM measured after 24 hrs; format: functional, cell-based
Procedure, shortened: (§5)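 Reporter cells (1 × 10⁵ cells/well) exposed to compound for 24 h at 37 °C in 5% CO₂. Secreted luciferase ISG reporter in 20 μL supernatant read by luminescence with QUANTI-Luc reagent. Activity expressed as fold change versus control.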

RAW-Lucia ISG-KO-STING = assay: Effect on ISG expression in mouse RAW-Lucia ISG-KO-STING cells at 0.005 to 10 uM measured after 24 hrs; format: functional, cell-based; conditions: dose 0.005-10 µM; procedure, shortened: as §5
4T1 [15] = assay: Antitumor activity against mouse 4T1 cells and CT26 cells co-inoculated in orthotopic BALB/c mouse assessed as supression of tumor growth at 10 mg/kg, iv administered on day 1,4 and 7 post inoculation; format: functional, organism-based; conditions: time 7.0 day, in the assay text read “4T1 cells inoculated” for “4T1 cells and CT26 cells co-inoculated”; procedure, shortened: as §4
293-Dual hSTING-H232 = assay: Activation of STING H232 in human 293-Dual hSTING-H232 cells assessed as induction of ISG signaling measured after 24 hrs; format: cell-based; conditions: filed as activator, dose 0.005-10 µM; procedure, shortened: as §5
CT26 = assay: Antitumor activity against mouse CT26 cells inoculated in BALB/c mouse assessed as inhibition of tumor growth at 500 ug, IT(Intratumoral) administered on day 1,4 and 7 post inoculation; format: functional; conditions: dose 500.0 µg, time 7.0 day
Procedure, shortened: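 BALB/c mice with subcutaneous CT26 tumors (5 × 10⁵ cells, right armpit; n = 6) given 500 μg intratumorally on days 1, 4 and 7 at about 50–100 mm³. Tumor volume ((a × b²)/2) and body weight measured twice weekly.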

[16] = test system: Stimulator of interferon genes protein (Homo sapiens), Q86WV6 [UNDEFINED MUTATION]; assay: Activation of STING H232 in human 293-Dual hSTING-R232 cells assessed as induction of ISG signaling measured after 24 hrs; format: cell-based; conditions: filed as activator, dose 0.005-10 µM; procedure, shortened: as §5
[17] = biological target: T1, Stimulator of interferon genes protein; assay: Activation of STING in human THP1-Dual cells assessed as induction of ISG signaling measured after 24 hrs by Quanti-Blue reagent based assay; format: cell-based; conditions: filed as activator, dose 0.005-10 µM; procedure, shortened: as §1
[18] = biological target: T1, Stimulator of interferon genes protein; assay: Inhibition of [3H]-cGAMP binding to STING (unknown origin)

T1 sequence (Q86WV6 whole entry): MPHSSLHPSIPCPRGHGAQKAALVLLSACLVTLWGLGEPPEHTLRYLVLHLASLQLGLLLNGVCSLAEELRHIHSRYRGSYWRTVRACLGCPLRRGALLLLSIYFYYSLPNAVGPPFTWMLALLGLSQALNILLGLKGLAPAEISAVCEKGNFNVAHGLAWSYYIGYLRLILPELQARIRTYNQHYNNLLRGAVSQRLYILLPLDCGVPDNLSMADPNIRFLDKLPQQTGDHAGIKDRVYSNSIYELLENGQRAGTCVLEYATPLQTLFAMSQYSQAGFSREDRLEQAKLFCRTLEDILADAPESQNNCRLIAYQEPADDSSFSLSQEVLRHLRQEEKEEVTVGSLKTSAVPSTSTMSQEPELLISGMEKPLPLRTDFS
Sequence of Stimulator of interferon genes protein (Homo sapiens), Q86WV6 [UNDEFINED MUTATION] (Q86WV6 whole entry, looked up, change not shown, the tested form may be a part): as the sequence (Q86WV6 whole entry) above
Sequence of Stimulator of interferon genes protein (Homo sapiens), Q86WV6 [R71H,G230A,R293Q] (Q86WV6 whole entry R71H/G230A/R293Q): as the sequence (Q86WV6 whole entry) above, with R71H, G230A, R293Q counted along it

| SMILES | Activity [2] | Tm (Homo sapiens [5]) [°C] | Tm (Homo sapiens [6]) [°C] | Activity [8] | Tm [9] [°C] | fold change (FC) [10] | Activity [11] | fold change (FC) [12] | Tm [13] [°C] | Tm (Mus musculus) [°C] | further results |
| --- | --- | --- | --- | --- | --- | --- | --- | --- | --- | --- | --- |
| CCn1nc(C)cc1C(=O)/N=c1\[nH]c2cc(C(N)=O)cc(OC)c2n1C/C=C/Cn1/c(=N/C(=O)c2cc(C)nn2CC)[nH]c2cc(C(N)=O)cc(OCCCN3CCOCC3)c21.Cl.Cl.Cl | Active | 50.2 | 49 | Active | 48.5 | 26 | Dose-Dependent Effect | 8.11 | 48.8 | 55.5 | Activity [1]: Active; Activity [3]: Active; solubility [4]: 3230 µg/mL; Activity (4T1 [7]): Active |
| CCn1nc(C)cc1C(=O)/N=c1\[nH]c2cc(-c3ncn[nH]3)cc(OC)c2n1C/C=C/Cn1/c(=N/C(=O)c2cc(C)nn2CC)[nH]c2cc(C(N)=O)cc(OCCCN3CCOCC3)c21 | Active | 46.8 | 46.8 | Active | 45.5 | 19.2 | Dose-Dependent Effect | 3.2 | 45.8 | 52.8 | Activity [14]: Dose-Dependent Effect; Activity (THP1-Dual KO-STING): inactive; Activity (RAW-Lucia ISG-KO-STING): inactive; inhibition (4T1 [15]): Active; Activity (293-Dual hSTING-H232): Dose-Dependent Effect; inhibition (CT26): Active; Activity [16]: Dose-Dependent Effect; Activity [17]: Dose-Dependent Effect |
| CCn1nc(C)cc1C(=O)/N=c1\[nH]c2cc(C(=O)O)ccc2n1C[C@@H](O)c1ccccc1 | – | – | – | – | – | – | – | – | – | – | IC50 [18]: 14 µM |
